In publication PMC3775155 (Clinical Drug Investigation, 2013):
Where “and” joins values, the source holds several entries; their conditions need not be identical. Equal values may be shown once. Read-outs that look alike come from different tables or passages of the source.

Columns and labels:
[1] = multiple daily doses of vortioxetine 10 mg; CYP2D6 probe; cited from earlier work
[2] = format: in vivo, human
[3] = format: in vivo, human; remark: listed apart in the source
[4] = Adverse events in the bupropion study; format: in vivo, human; details: monotherapy period, days 1–14, n = 30
[5] = Plasma metabolic ratio of metabolite; format: in vivo; details: minor hydroxyl metabolite of vortioxetine
[6] = Nonclinical pharmacology study: blood–brain barrier penetration; details: based on a nonclinical pharmacology study, unpublished results
[7] = format: in vivo, human; details: for AUC / Cmax: female, human, plasma, oral; for AUC: AUC24, least-squares mean, day 21; for Cmax: least-squares mean; for AUC24 ratio (test/reference) / Cmax ratio (test/reference): with vortioxetine vs alone
[8] = Pharmacological activity of the major metabolite; details: major carboxylic acid metabolite
[9] = format: in vivo, human; remark: listed apart in the source
In short: (§1)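 Open-label, randomized, 1-sequence design in healthy adults aged 18–55 y with BMI 19–30 kg/m2 (N = 36 across two arms). Test compound given as a single 10 mg dose on day 1, then a 14-day washout. The azole antifungal (CYP3A/P-gp inhibitor) was given at 400 mg once daily on days 15–21, with test compound 10 mg on day 21. EDTA plasma was sampled predose and 1–120 h postdose on days 1 and 21. Analysis used SPE and HPLC. Noncompartmental AUClast, AUC∞ and Cmax were derived. A mixed-effects model (treatment fixed, subject random) gave back-transformed LS-mean ratios with 90% CI.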

[10] = cited from earlier work
[11] = system: CYP3A4/5; assay: In vitro CYP inhibition; format: in vitro ADME
[12] = format: in vivo, human; remark: listed apart in the source
In short: as §1, with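 “antifungal” for “antifungal (CYP3A/P-gp inhibitor)”, “200” for “400”, “was applied, and” for “gave”, “CI are reported.” for “CI.”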

[13] = cited from earlier work; remark: listed apart in the source
[14] = system: CYP2C19; assay: In vitro CYP inhibition; format: in vitro ADME
[15] = system: CYP2B6; assay: In vitro CYP inhibition; format: in vitro ADME
[16] = system: CYP2C8; assay: In vitro CYP inhibition; format: in vitro ADME
[17] = format: in vivo, human; remark: listed apart in the source
[18] = target: P-glycoprotein (P-gp) (Homo sapiens, UniProt P08183); assay: In vitro P-gp net efflux ratio; format: in vitro ADME; details: compared with digoxin; unpublished results
Sequence of P-glycoprotein (P-gp) (P08183 whole entry): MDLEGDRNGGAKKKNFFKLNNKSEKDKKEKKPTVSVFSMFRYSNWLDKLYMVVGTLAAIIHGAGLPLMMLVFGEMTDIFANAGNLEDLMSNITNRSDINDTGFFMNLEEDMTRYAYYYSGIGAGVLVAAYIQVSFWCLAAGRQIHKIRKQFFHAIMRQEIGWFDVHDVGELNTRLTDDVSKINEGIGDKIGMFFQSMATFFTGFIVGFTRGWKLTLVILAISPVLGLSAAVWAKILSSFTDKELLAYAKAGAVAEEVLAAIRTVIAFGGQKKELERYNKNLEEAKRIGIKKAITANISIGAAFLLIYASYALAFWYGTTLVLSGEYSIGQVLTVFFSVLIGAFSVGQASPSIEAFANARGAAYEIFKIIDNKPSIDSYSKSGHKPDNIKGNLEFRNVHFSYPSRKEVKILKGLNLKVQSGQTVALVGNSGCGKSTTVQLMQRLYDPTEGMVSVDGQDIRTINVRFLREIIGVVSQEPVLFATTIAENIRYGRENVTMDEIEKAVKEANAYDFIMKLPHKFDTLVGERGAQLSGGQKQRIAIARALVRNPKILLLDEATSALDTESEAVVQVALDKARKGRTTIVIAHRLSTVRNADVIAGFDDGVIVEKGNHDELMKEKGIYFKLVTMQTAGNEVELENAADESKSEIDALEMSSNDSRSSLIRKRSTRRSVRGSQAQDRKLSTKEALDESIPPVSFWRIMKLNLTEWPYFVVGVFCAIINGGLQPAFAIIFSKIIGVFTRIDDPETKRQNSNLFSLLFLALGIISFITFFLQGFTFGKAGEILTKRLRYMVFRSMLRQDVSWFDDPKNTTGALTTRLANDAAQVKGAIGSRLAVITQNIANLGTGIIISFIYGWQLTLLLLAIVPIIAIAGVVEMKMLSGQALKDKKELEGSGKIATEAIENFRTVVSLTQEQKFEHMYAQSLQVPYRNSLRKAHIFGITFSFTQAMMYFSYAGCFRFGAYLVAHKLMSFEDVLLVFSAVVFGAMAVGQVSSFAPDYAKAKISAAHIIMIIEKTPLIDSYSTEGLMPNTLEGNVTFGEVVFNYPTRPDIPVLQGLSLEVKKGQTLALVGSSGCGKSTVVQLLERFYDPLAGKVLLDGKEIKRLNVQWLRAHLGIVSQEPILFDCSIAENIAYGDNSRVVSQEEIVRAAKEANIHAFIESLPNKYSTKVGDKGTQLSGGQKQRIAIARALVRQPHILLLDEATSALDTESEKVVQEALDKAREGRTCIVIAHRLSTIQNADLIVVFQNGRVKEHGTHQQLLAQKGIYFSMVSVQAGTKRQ

[19] = system: CYP2D6; assay: In vitro CYP inhibition; format: in vitro ADME
[20] = system: CYP2C9; assay: In vitro CYP inhibition; format: in vitro ADME
[21] = system: CYP2A6; assay: In vitro CYP inhibition; format: in vitro ADME
[22] = format: in vivo, human; remark: listed apart in the source
[23] = format: in vivo, human; remark: listed apart in the source
[24] = system: CYP2E1; assay: In vitro CYP inhibition; format: in vitro ADME
[25] = system: CYP1A2; assay: In vitro CYP inhibition; format: in vitro ADME
[26] = omeprazole 40 mg single dose + vortioxetine 10 mg at steady state (test), day 16
[27] = omeprazole 40 mg single dose alone (reference), day 1
[28] = concomitant agent alone (reference): placebo + EE/L 30/150 μg for 21 days
[29] = vortioxetine 10 mg + EE/L 30/150 μg for 21 days (test)
[30] = co-administered with ketoconazole vs vortioxetine alone
[31] = co-administered with fluconazole vs vortioxetine alone
[32] = co-administered with bupropion vs vortioxetine alone
[33] = co-administered with rifampicin vs vortioxetine alone

Structure (SMILES): COc1ccc2c(c1)[C@]13CCCC[C@@H]1[C@H](C2)N(C)CC3 [dextromethorphan]
- decrease in plasma exposure of probe substrate by vortioxetine [1]: up to 24%

Structure (SMILES): COc1ccc2nc([S+]([O-])Cc3ncc(CO)c(OC)c3C)[nH]c2c1 (centres unmarked) [5′-Hydroxyomeprazole, 5′-hydroxyomeprazole]
- AUC∞, least-squares mean [2, 26]: 976 ng·h/mL
- Cmax, least-squares mean [2, 26]: 411 ng/mL
- AUC∞, least-squares mean [2, 27]: 997 ng·h/mL
- Cmax, least-squares mean [2, 27]: 392 ng/mL
- AUC∞ ratio (test/reference) ([2]; with vortioxetine vs alone): 97.9%
- Cmax ratio (test/reference) ([2]; with vortioxetine vs alone): 104%

Structure (SMILES): CC(NC(C)(C)C)C(=O)c1cccc(Cl)c1 (centres unmarked) [Bupropion, bupropion]
- Cmax greater when given with vortioxetine than without ([3]; bupropion with vs without vortioxetine): 18%
- AUC ([3]; human, plasma, 150 mg): 791 ng·h/mL
- Cmax, least-squares mean ([3]; vortioxetine 10 mg once daily + bupropion 150 mg twice daily (test), day 28): 177 ng/mL
- AUC24 ratio (test/reference) ([3]; with vortioxetine vs alone): 99.22%
- Cmax ratio (test/reference) ([3]; with vortioxetine vs alone): 117.98%
- Abnormal dreams [4]: 0 number of subjects (%)
- Agitation [4]: 0 number of subjects (%)
- Anxiety [4]: 0 number of subjects (%)
- Any adverse event [4]: 19 (63.3) number of subjects (%)
- Constipation [4]: 0 number of subjects (%)
- Dizziness [4]: 3 (10.0) number of subjects (%)
- Dyspepsia [4]: 2 (6.7) number of subjects (%)
- Fatigue [4]: 0 number of subjects (%)
- Headache [4]: 10 (33.3) number of subjects (%)
- Hyperhidrosis [4]: 1 (3.3) number of subjects (%)
- Insomnia [4]: 1 (3.3) number of subjects (%)
- Nausea [4]: 5 (16.7) number of subjects (%)
- Oropharyngeal pain [4]: 0 number of subjects (%)
- Palpitations [4]: 2 (6.7) number of subjects (%)
- Somnolence [4]: 3 (10.0) number of subjects (%)
- Tremor [4]: 1 (3.3) number of subjects (%)
- URTI (upper respiratory tract infection) [4]: 3 (10.0) number of subjects (%)
- Vertigo [4]: 1 (3.3) number of subjects (%)
- Vomiting [4]: 2 (6.7) number of subjects (%)

Structure (SMILES): COc1ccc2[nH]c([S+]([O-])Cc3ncc(C)c(OC)c3C)nc2c1 (centres unmarked) [Omeprazole, omeprazole]
- AUC(0-inf) ([2]; human, plasma, 40 mg): 1110 ng·h/mL
- Cmax ([2]; human, plasma, 40 mg): 550 ng/mL
- Cmax greater when given with vortioxetine than without ([2]; omeprazole with vs without vortioxetine): 11%
- Cmax ratio (test/reference) ([2]; with vortioxetine vs alone): 111%

Structure (SMILES): Cc1ccc(Sc2cc(O)ccc2N2CCNCC2)c(C)c1 [Lu AA39835]
- plasma metabolic ratio [5]: ≤ 4%
- penetration of the blood–brain barrier [6]: not expected to penetrate the blood–brain barrier

Structure (SMILES): C#C[C@]1(O)CC[C@H]2[C@@H]3CCc4cc(O)ccc4[C@H]3CC[C@@]21C [Ethinyl estradiol, ethinyl estradiol]
- AUC [7, 28]: 0.857 ng·h/mL
- AUC [7, 29]: 0.85 ng·h/mL
- Cmax [7, 29]: 0.0816 ng/mL
- AUC24 ratio (test/reference) [7]: 99.19%
- Cmax ratio (test/reference) [7]: 93.87%

Structure (SMILES): C#C[C@]1(O)CC[C@H]2[C@@H]3CCC4=CC(=O)CC[C@@H]4[C@H]3CC[C@@]21CC [Levonorgestrel, levonorgestrel]
- AUC [7, 28]: 86.8 ng·h/mL
- Cmax [7, 28]: 6.76 ng/mL
- Cmax [7, 29]: 7.23 ng/mL
- AUC24 ratio (test/reference) [7]: 102.07%
- Cmax ratio (test/reference) [7]: 107.06%

Structure (SMILES): Cc1cc(C(=O)O)ccc1Sc1ccccc1N1CCNCC1 [Lu AA34443]
- pharmacological activity [8]: pharmacologically inactive

Structure (SMILES): Br.Cc1ccc(Sc2ccccc2N2CCNCC2)c(C)c1 [Vortioxetine, 1-[2-(2,4-dimethylphenylsulfanyl)-phenyl]-piperazine-hydrobromide]
- increase in vortioxetine AUC [9, 30]: 30%
- increase in vortioxetine Cmax [9, 30]: 26%
- AUC(0-t) ([9]; human, plasma, 10 mg): 262 ng·h/mL
- Cmax ([9]; human, plasma, 10 mg): 4.92 ng/mL
- AUClast ratio (test/reference) ([9]; with ketoconazole vs alone): 130.48%
- Cmax ratio (test/reference) ([9]; with ketoconazole vs alone): 125.73%
- elimination half-life [10]: 57 h
- steady-state volume of distribution [10]: approximately 2600 L
- oral bioavailability ([10]; independent of food): 75%
- inhibitory concentration/inhibition constant ratio ([I]/Ki) [11]: ≤ 0.024
- increase in vortioxetine AUC [12, 31]: 46%
- increase in vortioxetine Cmax [12, 31]: 15%
- AUC(0-t) ([12]; human, plasma, 10 mg): 222 ng·h/mL
- Cmax ([12]; human, plasma, 10 mg): 4.52 ng/mL
- AUClast ratio (test/reference) ([12]; with fluconazole vs alone): 146.17%
- Cmax ratio (test/reference) ([12]; with fluconazole vs alone): 114.64%
- drug-related material excreted in the feces [13]: one-third
- drug-related material excreted in the urine ([13]; primarily as Lu AA34443 and its glucuronide): two-thirds
- inhibitory concentration/inhibition constant ratio ([I]/Ki) [14]: ≤ 0.024
- inhibitory concentration/inhibition constant ratio ([I]/Ki) [15]: ≤ 0.024
- inhibitory concentration/inhibition constant ratio ([I]/Ki) [16]: ≤ 0.024
- AUC ([17]; human, plasma, 10 mg): 243 ng·h/mL
- Cmax ([17]; human, plasma, 10 mg): 13.8 ng/mL
- AUC24 ratio (test/reference) ([17]; with omeprazole vs alone): 105.5%
- Cmax ratio (test/reference) ([17]; with omeprazole vs alone): 100.5%
- in vitro net efflux ratio (P-gp substrate) [18]: much lower than that of the P-gp substrate digoxin
- Abnormal dreams [4]: 2 (6.7) number of subjects (%)
- Agitation [4]: 0 number of subjects (%)
- Anxiety [4]: 0 number of subjects (%)
- Constipation [4]: 3 (10.0) number of subjects (%)
- Dizziness [4]: 1 (3.3) number of subjects (%)
- Dyspepsia [4]: 1 (3.3) number of subjects (%)
- Fatigue [4]: 1 (3.3) number of subjects (%)
- Headache [4]: 4 (13.3) number of subjects (%)
- Hyperhidrosis [4]: 0 number of subjects (%)
- Insomnia [4]: 1 (3.3) number of subjects (%)
- Nausea [4]: 9 (30.0) number of subjects (%)
- Oropharyngeal pain [4]: 0 number of subjects (%)
- Palpitations [4]: 2 (6.7) number of subjects (%)
- Somnolence [4]: 0 number of subjects (%)
- Tremor [4]: 0 number of subjects (%)
- URTI (upper respiratory tract infection) [4]: 0 number of subjects (%)
- Vertigo [4]: 0 number of subjects (%)
- Vomiting [4]: 3 (10.0) number of subjects (%)
- inhibitory concentration/inhibition constant ratio ([I]/Ki) [19]: ≤ 0.024
- inhibitory concentration/inhibition constant ratio ([I]/Ki) [20]: ≤ 0.024
- inhibitory concentration/inhibition constant ratio ([I]/Ki) [21]: ≤ 0.024
- increase in exposure of vortioxetine ([22]; bupropion added to vortioxetine): approximately 100%
- increase in vortioxetine AUC [22, 32]: 128%
- increase in vortioxetine Cmax [22, 32]: 114%
- AUC ([22]; human, plasma, 10 mg): 308 ng·h/mL
- Cmax ([22]; human, plasma, 10 mg): 15.9 ng/mL
- AUC24 ratio (test/reference) ([22]; with bupropion vs alone): 228.30%
- Cmax ratio (test/reference) ([22]; with bupropion vs alone): 213.57%
- decrease in vortioxetine AUC (exposure) [23, 33]: 72% and 72 to 77%
- decrease in vortioxetine Cmax [23, 33]: 51%
- AUC(0-t) ([23]; human, plasma, 20 mg): 438 ng·h/mL
- Cmax ([23]; human, plasma, 20 mg): 8.92 ng/mL
- AUClast ratio (test/reference) ([23]; with rifampicin vs alone): 27.74%
- Cmax ratio (test/reference) ([23]; with rifampicin vs alone): 49.11%
- inhibitory concentration/inhibition constant ratio ([I]/Ki) [24]: ≤ 0.024
- inhibitory concentration/inhibition constant ratio ([I]/Ki) [25]: ≤ 0.024
